Results of several laboratories.
AMY2: Pancreatic alpha-amylase (AMY2, Sus scrofa, UniProt P00690)
GAK: Cyclin-G-associated kinase (GAK, Homo sapiens, UniProt O14976)
Maoa: Amine oxidase [flavin-containing] A (Maoa, Rattus norvegicus, UniProt P21396)
PADI3: Protein-arginine deiminase type-3 (PADI3, Homo sapiens, UniProt Q9ULW8)
KRAS G12C: GTPase KRas (KRAS, Homo sapiens, UniProt P01116, G12C)
Genome polyprotein protease: Genome polyprotein, protease (Hepatitis C virus genotype 1b, UniProt Q9WMX2)

The inhibition of `CCN(O)N=Nc1ccc(S(=O)(=O)Nc2cc(C)on2)cc1` is reported as 42.1% (AMY2; enzyme activity, inhibitor; 120 µg/mL).
For `COc1cc2nccc(Nc3cccc(C(C)=O)c3)c2cc1OC`, the ΔTm was 1.3 °C (GAK; thermal stability, DSF; 10 µM).
With `CN1CCC2(CC1)NC(=O)c1c(c3ccc(Cl)c(Cl)c3n1C)C2C#N` (racemic) the ΔTm was -0.1 °C (Serine/threonine-protein kinase DCLK1 (DCLK1, Homo sapiens, UniProt O15075); thermal stability, DSF; 10 µM).
The ΔTm of `FC(F)(F)c1ccc2nccc(Nc3ccc4c(c3)OCCO4)c2c1` is reported as 1.5 °C (GAK; thermal stability, DSF; 10 µM).
`COc1ccc(CN)cc1` gave a Km of 80 µM (Maoa; enzyme activity, substrate; pH 7.5).
For `CC(C)(C)n1nnc([C@H](CCCNC(=N)CCl)NC(=O)c2ccccc2)n1`, the kinact/KI was 7.67 M⁻¹ s⁻¹ (PADI3; enzyme activity, inhibitor).
`Cc1ccc(C(=O)Nc2ccc(CN3CCN(C)CC3)c(C(F)(F)F)c2)cc1C#Cc1cnc2cccnn12` has a remaining activity of 73% (GAK; enzyme activity, inhibitor; 23.5 nM).
For `Cc1ccc(N(O)N=Nc2ccc(S(=O)(=O)Nc3cc(C)on3)cc2)cc1`, the inhibition was 26.3% (AMY2; enzyme activity, inhibitor; 60 µg/mL).
For `CC(C)(C)n1nnc([C@H](CCCNC(=N)CCl)NC(=O)c2ccc(-c3ccccc3)cc2)n1`, the kinact/KI was 82.3 M⁻¹ s⁻¹ (PADI3; enzyme activity, inhibitor).
With `COc1cc(Nc2ccnc3ccccc23)cc(OC)c1OC` the ΔTm was 4.4 °C (GAK; thermal stability, DSF; 10 µM).
The kinact of `C=CC(=O)N1CCN(c2cccc(-c3noc([C@@]4(C)CCCc5sc(N)c(C#N)c54)n3)c2)CC1` is reported as 8.33e-05 s⁻¹ (KRAS G12C; cell-free assay, inhibitor).
`FC(F)(F)c1ccc2nccc(Nc3cccc(Br)c3)c2c1` has a ΔTm of 3.8 °C (GAK; thermal stability, DSF; 10 µM).
With `C=CC(=O)Nc1ccc(-c2noc([C@@]3(C)CCCc4sc(N)c(C#N)c43)n2)cc1` the kinact was 0.00011 s⁻¹ (KRAS G12C; cell-free assay).
For `CCCOc1ccc(OC)c(F)c1C(=O)c1ccc(C(=O)N[C@@H]2CNC[C@H]2NC(=O)c2ccc3[nH]ncc3c2)cc1`, the remaining activity was 52% (Serine/threonine-protein kinase MRCK beta (CDC42BPB, Homo sapiens, UniProt Q9Y5S2); enzyme activity, inhibitor; 50 nM).
The ΔTm of `COc1cc(Nc2ccnc3ccc(C(C)(C)C)cc23)cc(OC)c1OC` is reported as 5.2 °C (GAK; thermal stability, DSF; 10 µM).
For `N=C(CCl)NCCC[C@H](NC(=O)c1ccccc1)c1nn[nH]n1`, the kinact/KI was 49.6 M⁻¹ s⁻¹ (PADI3; enzyme activity, inhibitor).
With `CCCN(O)N=Nc1ccc(S(=O)(=O)Nc2onc(C)c2C)cc1` the inhibition was 26.3% (AMY2; enzyme activity, inhibitor; 20 µg/mL).
With `CN1CCN(C(=O)c2ccc3cc(CCNc4ccnc5ccc(C#N)cc45)ccc3c2)CC1` the kon was 939000 M⁻¹ s⁻¹ (Cyclin-dependent kinase 19, with cyclin C (CDK19, Homo sapiens, UniProt Q9BWU1); binding, TR-FRET).
`COc1cc(C=CC(=O)CC(c2ccc(N(C)C)cc2)n2ccnc2)ccc1O` (stereo not drawn) gave an inhibition of 67.3% (AMY2; enzyme activity, inhibitor, absorbance; 2.5 µg/mL).
For `C[C@H]1O[C@H](O[C@H]2[C@H](O)[C@@H](O)[C@@H](O[C@H]3[C@H](O)[C@@H](O)C(O)O[C@@H]3CO)O[C@@H]2CO)[C@H](O)[C@@H](O)[C@@H]1N[C@H]1C=C(CO)[C@@H](O)[C@H](O)[C@H]1O` (stereo partly drawn), the inhibition was 23.1% (AMY2; enzyme activity, inhibitor; 10 µg/mL).
The kinact/KI of `N=C(CCl)NCCC[C@H](NC(=O)c1ccccc1C(=O)O)c1nn[nH]n1` is reported as 207 M⁻¹ s⁻¹ (PADI3; enzyme activity, inhibitor).
With `O=C1O[C@H]2[C@@H]3OC(=O)c4cc(O)c(O)c(O)c4-c4c(O)c(O)c5oc(=O)c6c(c(O)c(O)c7oc(=O)c4c5c76)-c4c(cc(O)c(O)c4O)C(=O)OC[C@H]3OC(O)[C@@H]2OC(=O)c2cc(O)c(O)c(O)c2-c2c1cc(O)c(O)c2O` (mixture of isomers) the IC90 was about 2500 nM (Genome polyprotein protease; enzyme activity, inhibitor, fluorescence).
The kinact/KI of `N=C(CF)NCCC[C@H](NC(=O)c1ccc(-c2ccccc2)cc1)c1nn[nH]n1` is reported as 5.08 M⁻¹ s⁻¹ (PADI3; enzyme activity, inhibitor).
With `NCc1ccc(C(F)(F)F)cc1` the Km was 194 µM (Maoa; enzyme activity, substrate; pH 7.5).
For `COc1cc(C=Cc2cc(-c3ccc(N(C)C)cc3)nc(O)n2)ccc1O`, the inhibition was 72.4% (AMY2; enzyme activity, inhibitor, absorbance; 5 µg/mL).
`O=C1OC[C@H]2OC(O)[C@H](O)[C@@H](O)[C@@H]2OC(=O)c2cc(O)c(O)c(O)c2-c2c(O)c(O)c3oc(=O)c4c(c(O)c(O)c5oc(=O)c2c3c54)-c2c1cc(O)c(O)c2O` (mixture of isomers) has an IC90 of about 1000 nM (Genome polyprotein protease; enzyme activity, inhibitor, fluorescence).
`CN(O)N=Nc1ccc(S(=O)(=O)Nc2nccs2)cc1` gave an inhibition of 42.1% (AMY2; enzyme activity, inhibitor; 120 µg/mL).
`COc1cc(Nc2cnc(C#N)c(O[C@H](C)CN(C)C)n2)ncc1-c1cnn(C)c1` has a remaining activity of 93% (Eukaryotic translation initiation factor 2-alpha kinase 3 (EIF2AK3, Homo sapiens, UniProt Q9NZJ5); enzyme activity, inhibitor, radiometric; 10 µM).
The inhibition of `CCCN(O)N=Nc1ccc(S(=O)(=O)Nc2cc(C)on2)cc1` is reported as 21.1% (AMY2; enzyme activity, inhibitor; 60 µg/mL).
`C=CC(=O)Nc1cccc(-c2noc([C@@]3(C)CCCc4sc(N)c(C#N)c43)n2)c1` gave a kinact of 0.000306 s⁻¹ (KRAS G12C; cell-free assay, inhibitor).
For `Fc1cc(Nc2ccnc3ccc(C(F)(F)F)cc23)ccc1Cl`, the ΔTm was 4.5 °C (GAK; thermal stability, DSF; 10 µM).
The inhibition of `COc1cc(C=CC(=O)CC(c2ccc([N+](=O)[O-])cc2)n2ccnc2)ccc1O` (stereo not drawn) is reported as 52.7% (AMY2; enzyme activity, inhibitor, absorbance; 1.25 µg/mL).
For `FC(F)(F)c1cccc(Nc2ccnc3ccc(C(F)(F)F)cc23)c1`, the ΔTm was 1.3 °C (GAK; thermal stability, DSF; 10 µM).
The kinact/KI of `N=C(CF)NCCC[C@H](NC(=O)c1ccccc1C(=O)O)c1nn[nH]n1` is reported as 63.3 M⁻¹ s⁻¹ (PADI3; enzyme activity, inhibitor).
`Cc1cc(NS(=O)(=O)c2ccc(N=NN(O)c3ccccc3)cc2)no1` gave an inhibition of 73.7% (AMY2; enzyme activity, inhibitor; 300 µg/mL).
`CC/C(=N\NC(=O)NCc1cccc(O)c1)c1ccc(O)c(C)c1O` gave an inhibition of 1.3% (Fibroblast growth factor receptor 3 (FGFR3, Homo sapiens, UniProt P22607, K650E); enzyme activity, inhibitor; 0.1 µM).
The ΔTm of `COc1cc(Nc2ccnc3cc(C#N)ccc23)cc(OC)c1OC` is reported as 5.3 °C (GAK; thermal stability, DSF; 10 µM).
For `CCCN(O)N=Nc1ccc(S(=O)(=O)Nc2nccs2)cc1`, the inhibition was 63.2% (AMY2; enzyme activity, inhibitor; 240 µg/mL).
`Nc1ncnc2occ(-c3ccc(NC(=O)Nc4cc(C(F)(F)F)ccc4F)cc3)c12` has a remaining signal of 41% (GAK; cell-free assay, inhibitor; 20 µM).
